Values after ≈ are worked out from the molar mass of the structure shown. Active and inactive are the calls of the source. No cut-off for these calls is given here.
Experiments:
Staphylococcus aureus [1] = test: Antimicrobial activity against methicillin-resistant Staphylococcus aureus HAR24 assessed as concentration required for bacterial subpopulation growth; type: functional
Outline: (§1)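 Etest (manufacturer's method) and population analysis: overnight cultures serially diluted and plated on TSA with increasing oxacillin or BPR, CFU counted after 48 h at 37°C. Colonies from subpopulations growing at high oxacillin or BPR were picked, restreaked on antibiotic-free TSA for three passages, then retested by population analysis.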

Staphylococcus aureus [2] = test: Antimicrobial activity against methicillin-resistant Staphylococcus aureus HAR22 assessed as concentration required for minimum inhibition of oxacillin-resistant subpopulation growth by Etest; type: functional; outline: as §1
Staphylococcus aureus [3] = test: Antimicrobial activity against methicillin-resistant Staphylococcus aureus HAR22 by Etest; type: functional; outline: as §1
Staphylococcus aureus [4] = test: Antimicrobial activity against methicillin-resistant Staphylococcus aureus HU25 by Etest; type: functional; outline: as §1
Staphylococcus aureus [5] = test: Antimicrobial activity against methicillin-resistant Staphylococcus aureus HPV107 assessed as concentration required for minimum inhibition of oxacillin-resistant subpopulation growth by Etest; type: functional; outline: as §1
Staphylococcus aureus [6] = test: Antimicrobial activity against methicillin-resistant Staphylococcus aureus USA300 by Etest; type: functional; outline: as §1
Staphylococcus aureus [7] = test: Antimicrobial activity against methicillin-resistant Staphylococcus aureus BK2529 assessed as concentration required for bacterial subpopulation growth; type: functional; outline: as §1
Staphylococcus aureus [8] = test: Antimicrobial activity against methicillin-resistant Staphylococcus aureus BK2529 assessed as concentration required for minimum inhibition of oxacillin-resistant subpopulation growth by Etest; type: functional; outline: as §1
Staphylococcus aureus [9] = test: Antimicrobial activity against methicillin-resistant Staphylococcus aureus HAR24 assessed as concentration required for minimum inhibition of oxacillin-resistant subpopulation growth by Etest; type: functional; outline: as §1
Staphylococcus aureus [10] = test: Antimicrobial activity against vancomycin-intermediate Staphylococcus aureus Mu50 by Etest; type: functional
Outline: (§2)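 Etest and population analysis: overnight cultures plated on TSA with increasing vancomycin, oxacillin or BPR, CFU counted after 48 h at 37°C. For VRSA strains, vancomycin plates also run with constant 1 µg/ml BPR. Vancomycin Etest read after overnight 37°C incubation on TSA with or without 1 µg/ml BPR.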

MecA = target: T1, MecA (Staphylococcus aureus, UniProt Q7DHH4); test: Inhibition of methicillin-resistant Staphylococcus aureus COL PBP2a by competitive assay; parameters: species or system Staphylococcus aureus subsp. aureus COL
T1 sequence (Q7DHH4 whole entry): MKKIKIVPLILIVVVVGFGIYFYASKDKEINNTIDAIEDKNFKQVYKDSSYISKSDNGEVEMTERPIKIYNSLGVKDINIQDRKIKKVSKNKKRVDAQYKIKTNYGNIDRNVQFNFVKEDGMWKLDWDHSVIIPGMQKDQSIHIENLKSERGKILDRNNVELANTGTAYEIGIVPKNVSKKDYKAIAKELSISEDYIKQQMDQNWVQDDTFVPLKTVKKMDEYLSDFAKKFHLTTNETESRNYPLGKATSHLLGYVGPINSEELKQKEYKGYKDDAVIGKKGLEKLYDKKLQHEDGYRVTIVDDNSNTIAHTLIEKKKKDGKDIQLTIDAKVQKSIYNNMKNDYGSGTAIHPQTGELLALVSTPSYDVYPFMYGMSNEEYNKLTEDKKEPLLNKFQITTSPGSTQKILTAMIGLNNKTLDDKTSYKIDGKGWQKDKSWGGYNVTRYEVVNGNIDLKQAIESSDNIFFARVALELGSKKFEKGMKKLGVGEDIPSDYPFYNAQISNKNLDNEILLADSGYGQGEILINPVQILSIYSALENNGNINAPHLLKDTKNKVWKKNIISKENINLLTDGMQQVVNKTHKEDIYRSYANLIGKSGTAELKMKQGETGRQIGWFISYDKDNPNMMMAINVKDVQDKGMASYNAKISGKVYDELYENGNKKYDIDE
Outline: (§3)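 Purified soluble PBP 2A (mecA expressed in E. coli, 97% pure) at 0.8 µM, preincubated with drug 30 min at 30°C. Then 20 µM Bocillin FL added for 10 min at 37°C, quenched with SDS-PAGE buffer and boiled. Drug range 0.5–20 µM; for IC50, BPR 0.5–200 µM or oxacillin 5–6,000 µM. Curve fitting.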

Staphylococcus aureus [11] = test: Antimicrobial activity against methicillin-resistant Staphylococcus aureus E2125 assessed as concentration required for minimum inhibition of oxacillin-resistant subpopulation growth by Etest; type: functional; outline: as §1
Staphylococcus aureus [12] = test: Antimicrobial activity against methicillin-resistant Staphylococcus aureus HPV107 by Etest; type: functional; outline: as §1
[13] = target: T2, MecA (Staphylococcus aureus) (UniProt Q7DHH4); test: Inhibition of methicillin-resistant Staphylococcus aureus COL PBP2a at 10 uM by competitive assay; details: Staphylococcus aureus subsp. aureus COL; outline: as §3
T2 sequence (whole entry): T1 sequence (Q7DHH4 whole entry)

Staphylococcus aureus [14] = test: Antimicrobial activity against methicillin-resistant Staphylococcus aureus USA300 assessed as concentration required for bacterial subpopulation growth; type: functional; outline: as §1
[15] = target: T2, MecA (Staphylococcus aureus); test: Displacement of benzyl-[14C]penicillin from Staphylococcus aureus PBP2a RU130 mutant at 2500 ug/ml by in vitro competitive assay; details: Staphylococcus aureus subsp. aureus COL
Outline: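 Membranes from PBP 2 insertional mutant RU130 (Tn551 in transpeptidase domain), late exponential phase, 150 µg protein, preincubated with increasing oxacillin or BPR 10 min at 30°C. Then labelled with 20 µg/ml benzyl[14C]penicillin 10 min at 37°C and stopped with excess unlabelled penicillin in SDS. SDS-PAGE with phosphor screen exposure for 2 weeks.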

Staphylococcus aureus [16] = test: Antimicrobial activity against methicillin-resistant Staphylococcus aureus BK2529 by Etest; type: functional; outline: as §1
Staphylococcus aureus [17] = test: Antimicrobial activity against methicillin-resistant Staphylococcus aureus HAR22 assessed as concentration required for bacterial subpopulation growth; type: functional; outline: as §1
Staphylococcus aureus [18] = test: Antimicrobial activity against methicillin-resistant Staphylococcus aureus E2125 assessed as concentration required for bacterial subpopulation growth; type: functional; outline: as §1
Staphylococcus aureus [19] = test: Antimicrobial activity against methicillin-resistant Staphylococcus aureus HAR24 by Etest; type: functional; outline: as §1
Staphylococcus aureus [20] = test: Antimicrobial activity against vancomycin-resistant Staphylococcus aureus VRS1 by Etest; type: functional; outline: as §2
Staphylococcus aureus [21] = test: Antimicrobial activity against oxacillin-resistant Staphylococcus aureus COLVA harboring Tn1546 transposon by Etest; type: functional; outline: as §2
Staphylococcus aureus [22] = test: Antimicrobial activity against methicillin-resistant Staphylococcus aureus BK2464 assessed as concentration required for minimum inhibition of oxacillin-resistant subpopulation growth by Etest; type: functional; outline: as §1
Staphylococcus aureus [23] = test: Antimicrobial activity against methicillin-resistant Staphylococcus aureus BK2464 by Etest; type: functional; outline: as §1
Staphylococcus aureus [24] = test: Antimicrobial activity against methicillin-resistant Staphylococcus aureus COL by Etest; type: functional; outline: as §1
Staphylococcus aureus [25] = test: Antimicrobial activity against methicillin-resistant Staphylococcus aureus HU25 assessed as concentration required for bacterial subpopulation growth; type: functional; outline: as §1
Staphylococcus aureus [26] = test: Antimicrobial activity against methicillin-resistant Staphylococcus aureus E2125 by Etest; type: functional; outline: as §1
Staphylococcus aureus [27] = test: Antimicrobial activity against methicillin-resistant Staphylococcus aureus USA300 assessed as concentration required for minimum inhibition of oxacillin-resistant subpopulation growth by Etest; type: functional; outline: as §1
[28] = target: T2, MecA (Staphylococcus aureus); test: Inhibition of methicillin-resistant Staphylococcus aureus 67-O PBP2a by competitive assay
Staphylococcus aureus [29] = test: Antimicrobial activity against methicillin-resistant Staphylococcus aureus COL assessed as reduction in viable bacterial titer after 24 hrs in presence of 10 times compound MIC; type: functional
Staphylococcus aureus [30] = test: Antimicrobial activity against methicillin-resistant Staphylococcus aureus HDE288 assessed as concentration required for minimum inhibition of oxacillin-resistant subpopulation growth by Etest; type: functional; outline: as §1
Staphylococcus aureus [31] = test: Antimicrobial activity against methicillin-resistant Staphylococcus aureus HDE288 by Etest; type: functional; outline: as §1
Staphylococcus aureus [32] = test: Antimicrobial activity against vancomycin-intermediate Staphylococcus aureus JH9 obtained from bacteremic patient by Etest; type: functional; outline: as §2
Staphylococcus aureus [33] = test: Antimicrobial activity against methicillin-resistant Staphylococcus aureus BK2464 assessed as concentration required for bacterial subpopulation growth; type: functional; outline: as §1
Staphylococcus aureus [34] = test: Bactericidal activity against methicillin-resistant Staphylococcus aureus COL assessed as reduction in viable bacterial titer after 24 hrs at 10 times MIC; type: functional, organism-based
Outline: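 Time-kill: exponentially growing COL cultures (OD620 0.2, about 10^8 CFU/ml at zero time) given 10× MIC of drug under aerobic conditions. Untreated control. Aliquots taken at intervals, serially diluted, plated on TSA, colonies counted after 48 h at 37°C.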

Staphylococcus aureus [35] = test: Antimicrobial activity against methicillin-resistant Staphylococcus aureus HDE288 assessed as concentration required for bacterial subpopulation growth; type: functional; outline: as §1
Staphylococcus aureus [36] = test: Antimicrobial activity against methicillin-resistant Staphylococcus aureus HPV107 assessed as concentration required for bacterial subpopulation growth; type: functional; outline: as §1

Q: How did the Activity (Staphylococcus aureus [1]) turn out when `Cc1onc(-c2ccccc2)c1C(=O)N[C@@H]1C(=O)N2[C@@H]1SC(C)(C)[C@@H]2C(=O)O` [OXACILLIN] was run?
A: 800 µg/mL

Q: And the Activity (Staphylococcus aureus [2])?
A: 800 µg/mL

Q: What about the MIC (Staphylococcus aureus [3]) of the same compound?
A: 100 µg/mL (≈ 249 µM)

Q: And the MIC (Staphylococcus aureus [4])?
A: 400 µg/mL (≈ 996 µM)

Q: And the Activity (Staphylococcus aureus [5])?
A: 100 µg/mL

Q: What about the MIC (Staphylococcus aureus [6]) of the same compound?
A: 0.8 µg/mL (≈ 1.99 µM)

Q: What about the Activity (Staphylococcus aureus [7]) of the same compound?
A: 400 µg/mL

Q: What about the Activity (Staphylococcus aureus [8]) of the same compound?
A: 200 µg/mL

Q: What about the Activity (Staphylococcus aureus [9]) of the same compound?
A: 800 µg/mL

Q: And the MIC (Staphylococcus aureus [10])?
A: > 800 µg/mL

Q: And the IC50 (MecA)?
A: 710 µM

Q: What about the Activity (Staphylococcus aureus [11]) of the same compound?
A: 400 µg/mL

Q: And the MIC (Staphylococcus aureus [12])?
A: 0.8 µg/mL (≈ 1.99 µM)

Q: What about the inhibition [13] of the same compound?
A: 5%

Q: What about the Activity (Staphylococcus aureus [14]) of the same compound?
A: 800 µg/mL

Q: And the Activity [15]?
A: Active

Q: What about the MIC (Staphylococcus aureus [16]) of the same compound?
A: 1.5 µg/mL (≈ 3.74 µM)

Q: What about the Activity (Staphylococcus aureus [17]) of the same compound?
A: 400 µg/mL

Q: What about the Activity (Staphylococcus aureus [18]) of the same compound?
A: 400 µg/mL

Q: What about the MIC (Staphylococcus aureus [19]) of the same compound?
A: 100 µg/mL (≈ 249 µM)

Q: And the MIC (Staphylococcus aureus [20])?
A: > 800 µg/mL

Q: What about the MIC (Staphylococcus aureus [21]) of the same compound?
A: 800 µg/mL (≈ 1990 µM)

Q: What about the Activity (Staphylococcus aureus [22]) of the same compound?
A: 200 µg/mL

Q: What about the MIC (Staphylococcus aureus [23]) of the same compound?
A: 12.5 µg/mL (≈ 31.1 µM)

Q: What about the MIC (Staphylococcus aureus [24]) of the same compound?
A: > 800 µg/mL

Q: And the Activity (Staphylococcus aureus [25])?
A: 800 µg/mL

Q: What about the MIC (Staphylococcus aureus [26]) of the same compound?
A: 6 µg/mL (≈ 14.9 µM)

Q: And the Activity (Staphylococcus aureus [27])?
A: 400 µg/mL

Q: And the Activity [28]?
A: 300 µg/mL

Q: And the fold reduction in CFU (Staphylococcus aureus [29])?
A: 1000 fold

Q: What about the Activity (Staphylococcus aureus [30]) of the same compound?
A: 200 µg/mL

Q: And the MIC (Staphylococcus aureus [31])?
A: 0.8 µg/mL (≈ 1.99 µM)

Q: And the MIC (Staphylococcus aureus [32])?
A: 3 µg/mL (≈ 7.47 µM)

Q: What about the Activity (Staphylococcus aureus [33]) of the same compound?
A: 400 µg/mL

Q: And the Activity (Staphylococcus aureus [34])?
A: inactive

Q: And the Activity (Staphylococcus aureus [35])?
A: 400 µg/mL

Q: What about the Activity (Staphylococcus aureus [36]) of the same compound?
A: 400 µg/mL

Q: With `CN[C@H](CC(C)C)C(=O)N[C@H]1C(=O)N[C@@H](CC(N)=O)C(=O)N[C@H]2C(=O)N[C@H]3C(=O)N[C@H](C(=O)N[C@H](C(=O)O)c4cc(O)cc(O)c4-c4cc3ccc4O)[C@H](O)c3ccc(c(Cl)c3)Oc3cc2cc(c3O[C@@H]2O[C@H](CO)[C@@H](O)[C@H](O)[C@H]2O[C@H]2C[C@](C)(N)[C@H](O)[C@H](C)O2)Oc2ccc(cc2Cl)[C@H]1O` [VANCOMYCIN] as the compound, how does the MIC (Staphylococcus aureus [10]) read?
A: 6 µg/mL (≈ 4.14 µM)

Q: What about the MIC (Staphylococcus aureus [20]) of the same compound?
A: > 800 µg/mL

Q: What about the MIC (Staphylococcus aureus [21]) of the same compound?
A: 800 µg/mL (≈ 552 µM)

Q: What about the MIC (Staphylococcus aureus [32]) of the same compound?
A: 6 µg/mL (≈ 4.14 µM)

From ChEMBL document CHEMBL1275462 (Antimicrob Agents Chemother, 2008)
